Published values from different studies.
Compare with care: the assays were run in different laboratories.
BCHE: Cholinesterase (BCHE, Homo sapiens, UniProt P06276)
Oprk1: Kappa-type opioid receptor (Oprk1, Mus musculus, UniProt P33534)

SMILES	target	read-out	mode	method	endpoint	value
CC(C)c1cc2c(c(O)c1O)[C@@]13CCCC(C)(C)[C@@H]1C[C@@H]2OC3=O	BCHE	enzyme activity	inhibitor	absorbance	Ki	0.3 nM
Cc1c(CC(=O)N[C@@H](CN2CCc3ccccc3C2)C(C)C)cccc1[N+](=O)[O-]	Oprk1	ligand displacement	–	radioligand	Ki	3380 nM
C=CCOc1ccc(C(=O)/C=C/c2cccc(F)c2)c(OS(=O)(=O)c2ccc(F)cc2)c1I	BCHE	enzyme activity	inhibitor	–	IC50	30200 nM
CCOC(=O)c1ccc(OC(=O)CCCCCN=C(N)N)cc1	Plasma kallikrein (KLKB1, Homo sapiens, UniProt P03952)	enzyme activity	inhibitor	–	IC50	86.4 nM
COc1cc(/C=C/C(=O)O)ccc1OCc1cn(CC(=O)Nc2ccc(Cl)cc2Cl)nn1	BCHE	enzyme activity	inhibitor	Ellman	Ki	1850 nM
CC(C)c1cc2c(c(O)c1O)[C@@]13CCCC(C)(C)[C@@H]1[C@H](OC3=O)[C@H]2O	BCHE	enzyme activity	inhibitor	absorbance	Ki	0.2 nM
C=CCOc1ccc(C(=O)/C=C/c2cccc(F)c2)c(OS(C)(=O)=O)c1I	BCHE	enzyme activity	inhibitor	–	IC50	19200 nM
COc1c2c(cc3c1-c1c(cc4c(c1OC)OCO4)C[C@H](C)[C@H](C)C3)OCO2	Cocaine esterase (CES2, Homo sapiens, UniProt O00748)	enzyme activity	inhibitor	fluorescence	IC50	1340 nM
Cn1cc2cc(C(F)(F)c3nnc4ccc(-c5cnn(C6CC6)c5)nn34)c(F)cc2n1	Fibroblast growth factor receptor 4 (FGFR4, Homo sapiens, UniProt P22455)	enzyme activity	inhibitor	ADP detection	IC50	> 1000 nM
CCCC(=O)CC(=O)N[C@H]1CCOC1=O	qscR (Pseudomonas aeruginosa, UniProt G3XD77)	reporter gene	agonist	–	EC50	13000 nM
CC(C)c1cc2c(c(O)c1O)[C@@]13CCCC(C)(C)[C@@H]1[C@@H](O)[C@@H]2OC3=O	BCHE	enzyme activity	inhibitor	absorbance	Ki	0.33 nM
CC(C)[C@H](CN1CCc2ccccc2C1)NC(=O)Cc1c[nH]c2ccccc12	Oprk1	ligand displacement	–	radioligand	Ki	2810 nM
C=CCc1ccc(O)c(-c2cc(CC=C)ccc2O)c1	BCHE	enzyme activity	inhibitor	Ellman	IC50	> 100000 nM
C=CCOc1ccc(C(=O)/C=C/c2cccc(F)c2)c(OS(=O)(=O)c2ccc(OC)cc2)c1I	BCHE	enzyme activity	inhibitor	–	IC50	14500 nM
CC(C)[C@@H](CN1CCc2ccccc2C1)NC(=O)c1cccc(-c2cccc(O)c2)c1	Oprk1	ligand displacement	–	radioligand	Ki	810 nM
CC(C)c1cc2c(c(O)c1O)[C@@]1(C(=O)O)CCCC(C)(C)[C@@H]1CC2	BCHE	enzyme activity	inhibitor	–	IC50	0.66 nM
C=CCOc1ccc(C(=O)/C=C/c2ccc(OC)cc2)c(OS(=O)(=O)c2ccc(OC)cc2)c1I	BCHE	enzyme activity	inhibitor	–	IC50	30100 nM
